Measured values: ChEMBL document CHEMBL1141778, “Iminosugar-producing Thai medicinal plants” (J Nat Prod, 2005)
Active and inactive are the calls of the source. The rule behind the calls is not given here.

Assays:
[1] = Inhibition of alpha-L-fucosidase
Method in brief: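 Bovine epididymis alpha-L-fucosidase at pH 5.5 with the matching p-nitrophenyl glycoside as substrate. The reaction was stopped with 400 mM Na2CO3, and released p-nitrophenol was read at 400 nm.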

[2] = Inhibition of bovine liver beta-galactosidase; set-up: species or system Bos taurus
Method in brief: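 Bovine liver beta-galactosidase at pH 6.8 with the matching p-nitrophenyl glycoside substrate. Stopped by adding 400 mM Na2CO3; released p-nitrophenol was measured at 400 nm.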

[3] = (§1) Inhibition of almond beta-glucosidase; set-up: species or system Prunus dulcis
Method in brief: (§2)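 The substrate was the matching p-nitrophenyl glycoside. Reactions were terminated with 400 mM Na2CO3, and liberated p-nitrophenol was measured spectrophotometrically at 400 nm.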

[4] = molecular target: T1, Sucrase-isomaltase, intestinal (Rattus norvegicus, UniProt P23739); assay: Inhibition of rat intestinal sucrase
Method in brief: (§3)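 Enzyme source was brush border membranes prepared from rat small intestine, assayed at pH 5.8 with sucrose (sucrase) or isomaltose (isomaltase) as substrate. Released D-glucose was quantified colorimetrically with a glucose test kit.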

[5] = molecular target: T1, Sucrase-isomaltase, intestinal; assay: Inhibition of rat intestinal isomaltase; method in brief: as §3
Prunus dulcis = assay: as §1; method in brief: as §2

T1 sequence (P23739 1-1013 limits assumed): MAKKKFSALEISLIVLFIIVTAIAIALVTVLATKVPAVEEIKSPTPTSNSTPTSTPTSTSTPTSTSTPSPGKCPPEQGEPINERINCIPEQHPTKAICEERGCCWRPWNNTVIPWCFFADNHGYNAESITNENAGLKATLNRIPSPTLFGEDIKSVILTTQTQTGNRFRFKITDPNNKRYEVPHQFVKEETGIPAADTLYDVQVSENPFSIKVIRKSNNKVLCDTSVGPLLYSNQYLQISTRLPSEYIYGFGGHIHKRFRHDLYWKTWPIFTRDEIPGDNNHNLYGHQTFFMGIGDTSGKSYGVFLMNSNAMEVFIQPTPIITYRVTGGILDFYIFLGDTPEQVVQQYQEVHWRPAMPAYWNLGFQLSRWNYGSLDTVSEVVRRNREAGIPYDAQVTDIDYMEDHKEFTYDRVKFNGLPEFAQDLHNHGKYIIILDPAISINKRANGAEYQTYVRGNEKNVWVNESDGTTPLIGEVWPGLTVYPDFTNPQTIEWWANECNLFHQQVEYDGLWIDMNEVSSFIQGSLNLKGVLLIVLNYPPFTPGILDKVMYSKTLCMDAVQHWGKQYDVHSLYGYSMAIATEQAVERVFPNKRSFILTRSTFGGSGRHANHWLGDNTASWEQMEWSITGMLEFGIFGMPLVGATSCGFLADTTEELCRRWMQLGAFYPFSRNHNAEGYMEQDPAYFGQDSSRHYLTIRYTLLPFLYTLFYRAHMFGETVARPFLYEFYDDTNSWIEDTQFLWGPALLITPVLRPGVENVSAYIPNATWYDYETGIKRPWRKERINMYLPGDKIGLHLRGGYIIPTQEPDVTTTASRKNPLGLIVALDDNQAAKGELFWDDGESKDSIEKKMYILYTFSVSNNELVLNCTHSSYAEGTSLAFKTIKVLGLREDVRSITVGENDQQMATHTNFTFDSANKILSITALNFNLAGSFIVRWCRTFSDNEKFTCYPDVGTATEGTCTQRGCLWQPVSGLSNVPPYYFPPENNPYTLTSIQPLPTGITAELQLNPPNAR
T1 sequence (P23739 1014-1841 limits assumed): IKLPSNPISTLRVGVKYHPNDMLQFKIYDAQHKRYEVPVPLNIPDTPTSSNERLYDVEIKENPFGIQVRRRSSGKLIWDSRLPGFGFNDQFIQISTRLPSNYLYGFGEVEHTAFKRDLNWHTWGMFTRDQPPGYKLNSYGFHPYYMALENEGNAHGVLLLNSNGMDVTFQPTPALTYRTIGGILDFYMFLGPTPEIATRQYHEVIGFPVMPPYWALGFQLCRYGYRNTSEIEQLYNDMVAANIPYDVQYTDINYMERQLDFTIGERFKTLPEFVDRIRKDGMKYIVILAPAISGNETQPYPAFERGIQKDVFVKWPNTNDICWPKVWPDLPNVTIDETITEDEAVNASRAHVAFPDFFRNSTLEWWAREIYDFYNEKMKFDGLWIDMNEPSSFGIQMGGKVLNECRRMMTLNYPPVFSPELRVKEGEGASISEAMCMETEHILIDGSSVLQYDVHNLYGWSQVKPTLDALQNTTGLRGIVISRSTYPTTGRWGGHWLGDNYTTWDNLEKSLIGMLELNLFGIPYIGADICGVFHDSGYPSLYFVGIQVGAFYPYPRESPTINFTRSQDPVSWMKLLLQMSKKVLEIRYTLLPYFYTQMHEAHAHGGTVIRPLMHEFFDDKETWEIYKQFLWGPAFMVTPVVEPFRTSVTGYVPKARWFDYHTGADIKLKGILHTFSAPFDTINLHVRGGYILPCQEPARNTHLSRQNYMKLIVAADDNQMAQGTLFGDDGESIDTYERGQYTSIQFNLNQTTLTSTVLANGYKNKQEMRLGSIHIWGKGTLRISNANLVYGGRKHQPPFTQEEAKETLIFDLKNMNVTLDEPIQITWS

OC[C@H]1NC[C@@H](O)[C@@H](O[C@@H]2O[C@H](CO)[C@@H](O)[C@H](O)[C@H]2O)[C@@H]1O
Activity [1]: inactive

OC[C@H]1N[C@H](CO)[C@@H](O)[C@H]1O
IC50 [2]: 3.3 µM | IC50 [3]: 7.8 µM

OC[C@H]1O[C@H](OC[C@H]2NC[C@@H](O)[C@@H](O)[C@@H]2O)[C@H](O)[C@@H](O)[C@@H]1O
Ki [1]: 19 µM

OC[C@H]1NC[C@@H](O)[C@@H](O)[C@@H]1O[C@@H]1O[C@H](CO)[C@@H](O)[C@H](O)[C@H]1O
Activity [1]: inactive

OC[C@H]1NC[C@@H](O[C@@H]2O[C@H](CO)[C@@H](O)[C@H](O)[C@H]2O)[C@@H](O)[C@@H]1O
Activity [1]: inactive

OC[C@@H]1N[C@H](CO)[C@@H](O)[C@@H]1O
IC50 [4]: 1000 µM | IC50 [5]: 1000 µM | IC50 [3]: 320 µM

OC[C@H]1N[C@H](CO)[C@@H](O[C@@H]2O[C@H](CO)[C@@H](O)[C@H](O)[C@H]2O)[C@@H]1O
IC50 [2]: 270 µM | Activity (Prunus dulcis): inactive

C[C@@H]1O[C@@H](O[C@@H]2CN[C@H](CO)[C@@H](O)[C@@H]2O)[C@H](O)[C@H](O)[C@H]1O
Ki [1]: 0.06 µM

OC[C@H]1NC[C@@H](O[C@H]2O[C@H](CO)[C@H](O)[C@H](O)[C@H]2O)[C@@H](O)[C@@H]1O
Activity [1]: inactive
